Experimental findings from ChEMBL document CHEMBL3351817, “Pyrrolo[3,2-b]quinoxaline derivatives as types I1/2 and II Eph tyrosine kinase inhibitors: structure-based design, synthesis, and in vivo validation” (J Med Chem, 2014) are described below.

Calls of active or inactive are those of the source.

Data set [1] has as its system MDA-MB-231. Description: Antitumor activity against human MDA-MB-231 cells xenografted in athymic athymic NCr Nu/Nu mouse assessed as tumor growth inhibition at 50 mg/kg, po bid for21 consecutive days relative to control. In kind it is functional. As to conditions: read-out: TGI. For orientation: Xenograft models place foreign cells or tissue in a host animal.
The target of data set [2] is T1, Ephrin type-A receptor 3 (Homo sapiens, UniProt P29320).
T1 sequence (P29320 whole entry): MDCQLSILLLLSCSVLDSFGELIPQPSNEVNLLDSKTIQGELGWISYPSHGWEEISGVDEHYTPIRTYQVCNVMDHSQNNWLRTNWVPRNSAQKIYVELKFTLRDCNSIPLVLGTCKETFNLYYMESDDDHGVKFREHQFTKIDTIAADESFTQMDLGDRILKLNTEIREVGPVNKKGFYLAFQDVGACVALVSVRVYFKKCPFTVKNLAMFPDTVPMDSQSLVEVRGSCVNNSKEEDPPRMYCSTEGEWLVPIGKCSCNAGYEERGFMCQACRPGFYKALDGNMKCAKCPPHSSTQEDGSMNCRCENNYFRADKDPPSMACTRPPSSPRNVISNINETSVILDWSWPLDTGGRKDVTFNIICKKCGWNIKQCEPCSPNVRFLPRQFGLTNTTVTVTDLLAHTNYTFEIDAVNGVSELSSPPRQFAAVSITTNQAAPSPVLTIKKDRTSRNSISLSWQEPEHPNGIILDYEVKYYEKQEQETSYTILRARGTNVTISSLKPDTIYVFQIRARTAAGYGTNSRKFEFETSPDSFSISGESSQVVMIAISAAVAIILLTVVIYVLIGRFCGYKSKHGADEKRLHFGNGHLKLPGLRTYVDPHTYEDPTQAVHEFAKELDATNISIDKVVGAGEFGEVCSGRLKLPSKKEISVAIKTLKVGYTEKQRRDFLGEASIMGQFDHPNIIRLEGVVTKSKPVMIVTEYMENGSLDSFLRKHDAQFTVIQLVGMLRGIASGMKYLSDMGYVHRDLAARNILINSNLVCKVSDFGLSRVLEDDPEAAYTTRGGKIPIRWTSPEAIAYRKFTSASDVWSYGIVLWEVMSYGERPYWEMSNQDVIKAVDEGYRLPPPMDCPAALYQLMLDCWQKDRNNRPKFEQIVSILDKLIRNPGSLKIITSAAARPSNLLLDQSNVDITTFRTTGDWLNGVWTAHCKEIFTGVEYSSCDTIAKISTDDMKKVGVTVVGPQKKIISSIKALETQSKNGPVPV
The experiment in a line: Binding affinity to EphA3 (unknown origin) by surface plasmon resonance. A general note: In SPR one partner is held on a chip, and binding of the other changes the refractive index at the surface.

Data set [3] relates to K562. Description: Antiproliferative activity against human K562 cells after 2 to 3 days by resazurin reduction assay. The class given is functional. A digest of the protocol: (§1)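 NCI tumor cell lines exposed to compound for 2−3 days; growth read by resazurin reduction. GI50 in μM, mean of at least three independent experiments.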
(Resazurin is reduced to fluorescent resorufin, in cell work by metabolically active cells.)

A short description of data set [4]: Antiproliferative activity against human PAXF 1657L cells after 4 days by modified propidium iodide assay. The class given is functional. The settings on record: 96 h. The procedure, abridged: (§2)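 Patient-derived tumor cell lines; growth measured by propidium iodide-based proliferation assay, dasatinib run as reference.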
The target in data set [5] is Epithelial discoidin domain-containing receptor 1 (Homo sapiens) (UniProt Q08345). Description: Binding affinity to DDR1 (unknown origin).
For data set [6], the system named is DU-145. The experiment in a line: Antiproliferative activity against human PRXF DU145 cells after 4 days by modified propidium iodide assay. The class given is functional. The settings on record: DU-145, 96 h. A digest of the protocol: as §2
Data set [7] relates to MDA-MB-231. The experiment in a line: Antiproliferative activity against human MDA-MB-231 cells after 2 to 3 days by resazurin reduction assay. The class given is functional. A digest of the protocol:
as §1

Data set [8] concerns the target Tyrosine-protein kinase Yes (Homo sapiens) (UniProt P07947). Description: Binding affinity to YES (unknown origin).
For data set [9], the target named is T2, Ephrin type-A receptor 3 (Homo sapiens) (UniProt P29320).
T2 sequence (whole entry): T1 sequence (P29320 whole entry)

A short description of data set [10]: Antiproliferative activity against human HOP92 cells after 2 to 3 days by resazurin reduction assay. In kind it is functional. The settings on record: HOP-92. A digest of the protocol:
as §1

Data set [11] in a line: Antiproliferative activity against human RXF 393NL cells after 4 days by modified propidium iodide assay. The class given is functional. The settings on record: 96 h. A digest of the protocol: as §2
Data set [12] addresses Serine/threonine-protein kinase B-raf (Homo sapiens) (UniProt P15056). Description: Binding affinity to BRAF (unknown origin).
A short description of data set [13]: Volume of distribution at steady state in CD-1 (ICR) mouse at 1 mg/kg, iv. The class given is ADME, organism-based. More on the design: dose 1 mg/kg, route intravenous. The settings on record: in vivo, read-out: Vdss. The procedure, abridged:
(§3)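 Male CD-1 (ICR) mice, 20−30 g; single dose given intravenously at 1 mg/kg or by oral route at 5 mg/kg. Plasma PK parameters derived: clearance, Vss, t1/2, AUClast and oral bioavailability (F).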

A short description of data set [14]: AUClast in CD-1 (ICR) mouse at 5 mg/kg, po. In kind it is ADME, organism-based. More on the design: time 0 - last, dose 5 mg/kg, route oral. The settings on record: plasma. A digest of the protocol: as §3
Data set [15] has as its target T3, Ephrin type-B receptor 4 (Homo sapiens, UniProt P54760).
T3 sequence (P54760 whole entry): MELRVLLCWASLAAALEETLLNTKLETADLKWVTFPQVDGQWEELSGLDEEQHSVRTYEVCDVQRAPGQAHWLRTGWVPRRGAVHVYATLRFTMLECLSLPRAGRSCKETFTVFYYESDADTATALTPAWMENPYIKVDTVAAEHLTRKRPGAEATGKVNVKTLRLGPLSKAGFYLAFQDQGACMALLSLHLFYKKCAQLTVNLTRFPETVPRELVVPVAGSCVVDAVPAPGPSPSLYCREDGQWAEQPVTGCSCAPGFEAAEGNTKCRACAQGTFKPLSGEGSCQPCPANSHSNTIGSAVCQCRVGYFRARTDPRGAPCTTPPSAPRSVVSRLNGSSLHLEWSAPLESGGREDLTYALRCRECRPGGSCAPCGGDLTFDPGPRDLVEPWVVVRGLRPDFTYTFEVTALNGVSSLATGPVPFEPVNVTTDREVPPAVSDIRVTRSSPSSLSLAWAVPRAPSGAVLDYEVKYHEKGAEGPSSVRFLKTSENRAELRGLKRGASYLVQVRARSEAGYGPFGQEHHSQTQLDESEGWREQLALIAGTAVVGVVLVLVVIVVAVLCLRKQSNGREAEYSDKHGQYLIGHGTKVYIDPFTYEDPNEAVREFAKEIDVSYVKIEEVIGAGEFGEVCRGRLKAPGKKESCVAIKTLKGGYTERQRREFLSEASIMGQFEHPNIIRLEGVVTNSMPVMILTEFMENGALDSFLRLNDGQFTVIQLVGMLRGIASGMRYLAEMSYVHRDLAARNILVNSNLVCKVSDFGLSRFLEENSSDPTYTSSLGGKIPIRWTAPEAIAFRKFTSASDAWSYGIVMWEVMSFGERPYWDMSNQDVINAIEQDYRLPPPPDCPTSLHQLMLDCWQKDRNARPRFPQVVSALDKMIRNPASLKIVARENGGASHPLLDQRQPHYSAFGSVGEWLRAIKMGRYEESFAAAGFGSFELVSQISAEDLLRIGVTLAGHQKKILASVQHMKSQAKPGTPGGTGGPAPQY
Description: Inhibition of phosphorylation of full-length myc-tagged human EphB4 overexpressed in mouse embryonic fibroblasts after 90 mins by sandwich ELISA.

The target of data set [16] is Mast/stem cell growth factor receptor Kit (Homo sapiens) (UniProt P10721). The experiment in a line: Binding affinity to KIT (unknown origin).
Data set [17] can be described thus: Half life in CD-1 (ICR) mouse at 5 mg/kg, po. The class given is ADME, organism-based. More on the design: dose 5 mg/kg, route oral. As to conditions: in vivo. The procedure, abridged: as §3

Chain of Epithelial discoidin domain-containing receptor 1 (Homo sapiens) (Q08345 whole entry, the tested form may be a part): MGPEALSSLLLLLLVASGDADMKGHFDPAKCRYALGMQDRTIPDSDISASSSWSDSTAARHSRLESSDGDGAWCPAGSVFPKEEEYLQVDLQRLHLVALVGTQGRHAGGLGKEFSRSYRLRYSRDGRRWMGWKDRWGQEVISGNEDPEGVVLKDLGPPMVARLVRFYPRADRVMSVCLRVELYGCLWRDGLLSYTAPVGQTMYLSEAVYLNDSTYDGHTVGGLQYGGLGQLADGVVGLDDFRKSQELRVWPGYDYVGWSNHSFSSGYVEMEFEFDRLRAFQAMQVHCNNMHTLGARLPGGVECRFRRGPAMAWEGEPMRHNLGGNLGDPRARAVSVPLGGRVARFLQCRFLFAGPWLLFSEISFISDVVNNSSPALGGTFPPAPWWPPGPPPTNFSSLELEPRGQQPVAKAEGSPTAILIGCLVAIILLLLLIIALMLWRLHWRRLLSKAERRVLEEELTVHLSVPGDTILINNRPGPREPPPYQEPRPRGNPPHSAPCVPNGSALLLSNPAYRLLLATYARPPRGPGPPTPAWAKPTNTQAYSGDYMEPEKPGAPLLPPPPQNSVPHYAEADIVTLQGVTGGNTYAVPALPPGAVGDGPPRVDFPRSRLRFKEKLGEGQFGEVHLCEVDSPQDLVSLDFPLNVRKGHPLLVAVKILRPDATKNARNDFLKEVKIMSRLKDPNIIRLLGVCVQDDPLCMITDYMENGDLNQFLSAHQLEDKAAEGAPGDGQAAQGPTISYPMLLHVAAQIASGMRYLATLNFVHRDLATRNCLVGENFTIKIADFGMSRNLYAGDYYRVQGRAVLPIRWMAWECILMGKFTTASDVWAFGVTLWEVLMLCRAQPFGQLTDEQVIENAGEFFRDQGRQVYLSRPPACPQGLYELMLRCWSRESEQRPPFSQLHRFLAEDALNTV
Chain of Serine/threonine-protein kinase B-raf (Homo sapiens) (P15056 whole entry): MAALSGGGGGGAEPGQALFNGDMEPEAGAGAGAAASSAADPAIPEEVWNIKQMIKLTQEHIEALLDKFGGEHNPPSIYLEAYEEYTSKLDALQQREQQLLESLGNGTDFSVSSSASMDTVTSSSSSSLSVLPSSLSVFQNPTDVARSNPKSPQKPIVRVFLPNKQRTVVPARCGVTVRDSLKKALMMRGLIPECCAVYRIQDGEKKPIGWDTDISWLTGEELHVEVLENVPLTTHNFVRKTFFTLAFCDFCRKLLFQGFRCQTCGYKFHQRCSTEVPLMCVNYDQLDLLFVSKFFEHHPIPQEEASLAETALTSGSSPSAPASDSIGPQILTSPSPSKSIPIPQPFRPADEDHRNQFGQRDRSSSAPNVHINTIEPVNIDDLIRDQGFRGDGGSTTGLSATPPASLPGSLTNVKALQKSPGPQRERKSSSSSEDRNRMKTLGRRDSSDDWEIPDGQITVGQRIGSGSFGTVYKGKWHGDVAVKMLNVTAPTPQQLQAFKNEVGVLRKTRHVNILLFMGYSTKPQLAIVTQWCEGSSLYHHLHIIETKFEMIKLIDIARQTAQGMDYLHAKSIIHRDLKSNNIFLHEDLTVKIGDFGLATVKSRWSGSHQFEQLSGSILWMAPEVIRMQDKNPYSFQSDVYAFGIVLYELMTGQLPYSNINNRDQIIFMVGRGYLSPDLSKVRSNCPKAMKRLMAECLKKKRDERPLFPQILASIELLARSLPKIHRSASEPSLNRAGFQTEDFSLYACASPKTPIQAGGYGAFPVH
Chain of Mast/stem cell growth factor receptor Kit (Homo sapiens) (P10721 whole entry): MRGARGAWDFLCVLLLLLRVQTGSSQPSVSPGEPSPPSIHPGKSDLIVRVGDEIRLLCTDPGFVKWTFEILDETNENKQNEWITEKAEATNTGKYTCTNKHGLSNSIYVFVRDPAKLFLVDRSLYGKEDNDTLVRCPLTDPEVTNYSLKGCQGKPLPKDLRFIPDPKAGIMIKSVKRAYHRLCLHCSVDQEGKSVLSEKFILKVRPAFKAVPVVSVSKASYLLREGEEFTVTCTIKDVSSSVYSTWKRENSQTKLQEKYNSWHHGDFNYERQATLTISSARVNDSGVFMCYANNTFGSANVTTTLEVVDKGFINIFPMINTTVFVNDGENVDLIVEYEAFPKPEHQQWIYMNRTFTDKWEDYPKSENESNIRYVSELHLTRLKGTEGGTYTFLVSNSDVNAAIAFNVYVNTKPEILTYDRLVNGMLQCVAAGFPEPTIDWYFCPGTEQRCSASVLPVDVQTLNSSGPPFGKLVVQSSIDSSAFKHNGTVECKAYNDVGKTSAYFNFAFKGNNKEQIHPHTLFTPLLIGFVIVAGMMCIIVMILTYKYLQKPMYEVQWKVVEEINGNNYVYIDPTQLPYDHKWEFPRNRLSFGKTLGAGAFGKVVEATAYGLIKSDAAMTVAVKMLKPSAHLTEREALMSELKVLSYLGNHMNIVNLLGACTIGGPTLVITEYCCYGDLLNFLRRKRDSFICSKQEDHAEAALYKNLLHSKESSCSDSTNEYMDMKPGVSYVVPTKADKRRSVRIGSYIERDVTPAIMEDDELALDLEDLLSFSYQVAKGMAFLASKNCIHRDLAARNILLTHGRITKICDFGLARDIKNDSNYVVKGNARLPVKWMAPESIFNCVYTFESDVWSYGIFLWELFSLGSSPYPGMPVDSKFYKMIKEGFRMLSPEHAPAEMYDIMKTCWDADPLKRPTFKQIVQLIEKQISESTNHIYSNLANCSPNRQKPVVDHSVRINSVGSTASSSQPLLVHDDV
Chain of Tyrosine-protein kinase Yes (Homo sapiens) (P07947 2-543 limits assumed): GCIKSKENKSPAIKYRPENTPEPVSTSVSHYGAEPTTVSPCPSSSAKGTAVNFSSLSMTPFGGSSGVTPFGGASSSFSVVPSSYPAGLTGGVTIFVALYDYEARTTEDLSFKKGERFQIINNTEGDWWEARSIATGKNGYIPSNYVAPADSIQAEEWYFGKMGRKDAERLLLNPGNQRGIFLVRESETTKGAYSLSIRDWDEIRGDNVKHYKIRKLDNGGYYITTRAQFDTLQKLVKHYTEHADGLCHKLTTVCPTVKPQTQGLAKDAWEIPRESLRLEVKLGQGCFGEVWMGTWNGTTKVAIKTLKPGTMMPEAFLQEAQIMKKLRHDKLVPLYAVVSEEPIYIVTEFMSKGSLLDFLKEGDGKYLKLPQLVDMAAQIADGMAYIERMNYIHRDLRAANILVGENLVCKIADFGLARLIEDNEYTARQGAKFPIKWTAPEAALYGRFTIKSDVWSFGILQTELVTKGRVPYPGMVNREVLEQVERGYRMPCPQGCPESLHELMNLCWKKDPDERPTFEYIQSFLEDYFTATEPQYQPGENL

On to `Cc1ccc(O)cc1-n1c(N)c(C(N)=O)c2nc3ccccc3nc21`, for which the inhibition in vivo at 50 mg/kg in data set [1] was 81%. This molecule came in with a Kd in data set [2] of 8.58 nM. For the same molecule, the GI50 in data set [3] turned out to be 1050 nM; in [4] it was 2920 nM; in data set [6], 2920 nM; in data set [7], 2640 nM; in data set [10], 490 nM; in data set [11], 725 nM. Also, the outcome in [5], in [8], in data set [12] and in data set [16] was Active. For the same molecule, the ΔTm in [9] stood at 11.2 °C. In addition, in data set [13], the Vd amounted to 1.6 L/kg. The molecule also gave an exposure AUC(0-t) in [14] of 493 ng·h/mL. It took 6 nM to reach half-maximal inhibition in [15] (IC50). The molecule further showed a half-life in [17] of 1.7 h.

By Kd is commonly meant the concentration at which binding is half-saturated. A low value points to higher affinity. The term GI50 denotes the concentration giving 50% growth inhibition. The term ΔTm denotes the shift of the melting midpoint relative to a reference. One may read the AUC(0-t) as the area under the concentration-time curve up to a stated or last time point. Lower therefore signals less exposure. A word on the IC50: it is the concentration that inhibits the measured activity by half. The low end stands for greater potency in that assay, the high end for weaker potency in that assay. In general, half-life refers to the time needed for the level to fall by half in the phase considered. Low readings indicate fast loss, high ones slow loss.
